Source: ChEMBL document CHEMBL3734650, “Synthesis and activity of novel 16-dehydropregnenolone acetate derivatives as inhibitors of type 1 5α-reductase and on cancer cell line SK-LU-1” (Bioorg Med Chem, 2015)
Calls of active or inactive are those of the source. The rule behind the calls is not given here.

Key:
[1] = (§1) Cytotoxicity against human PC3 cells assessed as growth inhibition at 50 uM; assay type: functional; settings: PC-3, read-out: GI
Summary of the method: (§2)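 Growth inhibition calculated from absorbance as 100 − (sample absorbance / vehicle absorbance × 100).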

MCF7 = experiment: Cytotoxicity against human MCF7 cells as growth inhibition at 50 uM; assay type: functional; settings: for inhibition of growth at 50 µM: read-out: GI; summary of the method: as §2
[2] = (§3) Cytotoxicity against human SKLU1 cells as growth inhibition at 50 uM; assay type: functional; settings: SK-LU-1, read-out: GI; summary of the method: as §2
[3] = biological target: T1, 3-oxo-5-alpha-steroid 4-dehydrogenase 1 (Rattus norvegicus, UniProt P24008); experiment: Inhibition of rat liver type 1 5alpha-reductase assessed as transformation of testosterone to dihydrotestosterone
T1 sequence (P24008 whole entry): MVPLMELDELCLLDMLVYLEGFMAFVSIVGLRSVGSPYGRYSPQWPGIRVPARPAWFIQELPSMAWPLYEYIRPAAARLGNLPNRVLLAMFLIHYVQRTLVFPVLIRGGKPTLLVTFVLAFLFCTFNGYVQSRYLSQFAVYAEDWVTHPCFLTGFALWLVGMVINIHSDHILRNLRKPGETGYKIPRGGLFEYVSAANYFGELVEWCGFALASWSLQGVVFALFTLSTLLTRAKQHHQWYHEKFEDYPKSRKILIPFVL
Summary of the method: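 Enzyme source: liver microsomes from overnight-fasted adult rats (8-month, 500 g), prepared in buffer A (20 mM sodium phosphate pH 6.5, 0.32 M sucrose, 0.1 mM DTT) at 4 °C, resuspended at 20 mg protein/mL. Inhibitors at 1 × 10⁻¹⁰ to 10⁻⁴ M. Radiolabelled T→DHT conversion quantified from TLC-plate radioactivity. IC50 taken from inhibition curves.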

[4] = biological target: T2, 3-oxo-5-alpha-steroid 4-dehydrogenase 2 (Homo sapiens, UniProt P31213); experiment: Inhibition of human prostate type 2 5alpha-reductase assessed as transformation of testosterone to dihydrotestosterone; assay type: tissue-based, Prostate gland
T2 sequence (P31213 whole entry): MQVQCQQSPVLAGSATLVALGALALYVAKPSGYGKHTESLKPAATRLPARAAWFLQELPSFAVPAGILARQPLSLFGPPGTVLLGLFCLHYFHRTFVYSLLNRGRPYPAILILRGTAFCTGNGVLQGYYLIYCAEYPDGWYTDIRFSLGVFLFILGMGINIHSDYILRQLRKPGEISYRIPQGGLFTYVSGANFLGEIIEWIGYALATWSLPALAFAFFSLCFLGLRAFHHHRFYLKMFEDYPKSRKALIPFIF
Summary of the method: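 Enzyme source: normal prostate from a person, homogenized in buffer A (20 mM sodium phosphate pH 6.5, 0.32 M sucrose, 0.1 mM DTT), pelleted at 1500 × g, resuspended at 5 mg protein/mL. Inhibitors at 1 × 10⁻¹⁰ to 10⁻⁴ M. Radiolabelled T→DHT conversion quantified by TLC lane radioactivity against total plate radioactivity. IC50 taken from inhibition curves.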

Androgen receptor = biological target: T3, Androgen receptor (Rattus norvegicus, UniProt P15207); experiment: Displacement of [3H}-MIB from rat prostate cytosol androgen receptor assessed as relative binding affinity
T3 sequence (P15207 whole entry): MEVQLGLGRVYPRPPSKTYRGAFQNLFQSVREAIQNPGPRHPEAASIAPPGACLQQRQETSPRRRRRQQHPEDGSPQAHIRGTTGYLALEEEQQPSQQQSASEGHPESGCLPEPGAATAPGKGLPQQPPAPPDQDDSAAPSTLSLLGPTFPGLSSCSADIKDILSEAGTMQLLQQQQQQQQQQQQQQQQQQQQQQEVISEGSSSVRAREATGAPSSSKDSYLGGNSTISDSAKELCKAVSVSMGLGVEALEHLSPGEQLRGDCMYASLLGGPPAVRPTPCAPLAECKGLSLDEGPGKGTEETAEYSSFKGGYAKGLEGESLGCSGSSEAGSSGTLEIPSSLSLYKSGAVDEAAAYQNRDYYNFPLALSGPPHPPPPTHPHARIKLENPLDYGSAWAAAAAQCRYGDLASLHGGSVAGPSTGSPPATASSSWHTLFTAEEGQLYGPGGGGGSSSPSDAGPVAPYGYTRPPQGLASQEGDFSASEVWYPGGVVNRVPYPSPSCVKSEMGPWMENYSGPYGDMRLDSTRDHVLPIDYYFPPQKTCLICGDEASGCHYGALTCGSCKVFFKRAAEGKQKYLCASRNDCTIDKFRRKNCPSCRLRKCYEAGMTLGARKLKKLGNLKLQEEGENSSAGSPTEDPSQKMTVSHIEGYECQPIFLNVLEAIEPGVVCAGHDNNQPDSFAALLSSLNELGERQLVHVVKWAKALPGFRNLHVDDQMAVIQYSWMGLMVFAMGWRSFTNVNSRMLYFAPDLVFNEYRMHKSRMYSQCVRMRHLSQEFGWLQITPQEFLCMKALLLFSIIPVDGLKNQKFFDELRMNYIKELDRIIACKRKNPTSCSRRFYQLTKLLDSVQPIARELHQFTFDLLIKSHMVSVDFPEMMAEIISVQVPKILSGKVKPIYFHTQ

Syrian golden hamster [5] = experiment: Increase of diameter of pigmented spot of flank organs in gonadectomized golden hamster at 2 mg/kg, sc qd for 6 days co-administered with 1 mg/kg of testosterone (reference value: 2.03 +/- 0.63 millimeter); assay type: functional, Mesocricetus auratus
Syrian golden hamster [6] = experiment: Increase of prostate weight in gonadectomized golden hamster at 2 mg/kg, sc qd for 6 days co-administered with 1 mg/kg of testosterone (reference value: 50.4 +/- 9.9 mg); assay type: functional, Mesocricetus auratus, Prostate gland
Syrian golden hamster [7] = experiment: Increase of seminal vesicles weight in gonadectomized golden hamster at 2 mg/kg, sc qd for 6 days co-administered with 1 mg/kg of testosterone (reference value: 96.11 +/- 12.5 mg); assay type: functional, Mesocricetus auratus
PC-3 = experiment: as §1; assay type: functional; summary of the method: as §2
SK-LU-1 = experiment: as §3; assay type: functional; summary of the method: as §2
Syrian golden hamster [8] = experiment: Increase of diameter of pigmented spot of flank organs in gonadectomized golden hamster at 1 mg/kg, sc qd for 6 days (reference value: 2.03 +/- 0.63 millimeter); assay type: functional, Mesocricetus auratus
Syrian golden hamster [9] = experiment: Increase of prostate weight in gonadectomized golden hamster at 1 mg/kg, sc qd for 6 days (reference value: 50.4 +/- 9.9 mg); assay type: functional, Mesocricetus auratus, Prostate gland
Syrian golden hamster [10] = experiment: Increase of seminal vesicles weight in gonadectomized golden hamster at 1 mg/kg, sc qd for 6 days (reference value: 96.11 +/- 12.5 mg); assay type: functional, Mesocricetus auratus
Syrian golden hamster [11] = experiment: Increase of prostate weight in gonadectomized golden hamster at 1 mg/kg, sc qd for 6 days co-administered with 1 mg/kg of testosterone (reference value: 50.4 +/- 9.9 mg); assay type: functional, Mesocricetus auratus, Prostate gland
Syrian golden hamster [12] = experiment: Increase of diameter of pigmented spot of flank organs in gonadectomized golden hamster at 1 mg/kg, sc qd for 6 days co-administered with 1 mg/kg of testosterone (reference value: 2.03 +/- 0.63 millimeter); assay type: functional, Mesocricetus auratus
Syrian golden hamster [13] = experiment: Increase of seminal vesicles weight in gonadectomized golden hamster at 1 mg/kg, sc qd for 6 days co-administered with 1 mg/kg of testosterone (reference value: 96.11 +/- 12.5 mg); assay type: functional, Mesocricetus auratus

Structure (SMILES) | inhibition of growth at 50 µM [1] | inhibition of growth at 50 µM (MCF7) | inhibition of growth at 50 µM [2] | IC50 [3] | IC50 [4] | IC50 (Androgen receptor) | Activity (Syrian golden hamster [5]) | Activity (Syrian golden hamster [6]) | Activity (Syrian golden hamster [7]) | IC50 ([3]; read-out: IC50) | growth inhibition (GI) (PC-3) | growth inhibition (GI) (MCF7) | growth inhibition (GI) (SK-LU-1) | IC50 ([4]; read-out: IC50) | Activity (Syrian golden hamster [8]) | Activity (Syrian golden hamster [9]) | Activity (Syrian golden hamster [10]) | Activity (Syrian golden hamster [11]) | Activity (Syrian golden hamster [12]) | Activity (Syrian golden hamster [13])
C[C@]12CC[C@H](O)CC1=CC[C@@H]1[C@@H]2CC[C@]2(C)C(C(=O)Cn3cncn3)=CC[C@@H]12 | 61.3% | 62.1% | 88.9% | Not Active | Not Active | Not Active | 3.05 mm | 89 mg | 163.33 mg |  |  |  |  |  |  |  |  |  |  | 
CCCC(=O)O[C@H]1CC[C@@]2(C)C(=CC[C@@H]3[C@@H]2CC[C@]2(C)C(C(=O)Cn4cncn4)=CC[C@@H]32)C1 | 9.2% | 25.6% | 15.6% | Not Active | Not Active | Not Active | 2.71 mm | 81.3 mg | 138.9 mg |  |  |  |  |  |  |  |  |  |  | 
CCCCC(=O)O[C@H]1CC[C@@]2(C)C(=CC[C@@H]3[C@@H]2CC[C@]2(C)C(C(=O)Cn4cncn4)=CC[C@@H]32)C1 | 38.2% | 38.5% | 20.2% |  | Not Active | Not Active | 3.71 mm | 82.3 mg | 180.03 mg | 0.32 µM |  |  |  |  |  |  |  |  |  | 
C[C@]12CC[C@H](OC(=O)C3CC3)CC1=CC[C@@H]1[C@@H]2CC[C@]2(C)C(C(=O)Cn3cncn3)=CC[C@@H]12 |  |  |  | Not Active |  | Not Active | 2.88 mm | 107.48 mg | 180.3 mg |  | inactive | inactive | inactive | 118 µM |  |  |  |  |  | 
C[C@]12CC[C@H](OC(=O)C3CCCCCC3)CC1=CC[C@@H]1[C@@H]2CC[C@]2(C)C(C(=O)Cn3cncn3)=CC[C@@H]12 |  |  |  | Not Active |  | Not Active | 4.45 mm | 78.2 mg | 203.98 mg |  | inactive | inactive | inactive |  |  |  |  |  |  | 
CCC(=O)O[C@H]1CC[C@@]2(C)C(=CC[C@@H]3[C@@H]2CC[C@]2(C)C(C(=O)Cn4cncn4)=CC[C@@H]32)C1 |  | 5.9% | 8.8% |  | Not Active | Not Active | 2.79 mm | 89.55 mg | 157.08 mg | 0.088 µM | inactive |  |  |  |  |  |  |  |  | 
CC(=O)N1CCN(c2ccc(OCC3COC(Cn4ccnc4)(c4ccc(Cl)cc4Cl)O3)cc2)CC1 (stereo not given) [KETOCONAZOLE] | 88.5% | 95.2% | 73.4% |  |  |  |  |  |  |  |  |  |  |  |  |  |  |  |  | 
CCCCCC(=O)O[C@H]1CC[C@@]2(C)C(=CC[C@@H]3[C@@H]2CC[C@]2(C)C(C(=O)Cn4cncn4)=CC[C@@H]32)C1 | 16.9% | 14.4% | 6.4% |  | Not Active | Not Active | 2.8 mm | 86.9 mg | 200 mg | 100 µM |  |  |  |  |  |  |  |  |  | 
C[C@]12CC[C@H]3[C@@H](CCC4=CC(=O)CC[C@@]43C)[C@@H]1CC[C@@H]2O [TESTOSTERONE] |  |  |  |  |  |  |  |  |  |  |  |  |  |  | 5.65 mm | 98 mg | 200.6 mg |  |  | 
C[C@]12CC[C@H](OC(=O)C3CCCC3)CC1=CC[C@@H]1[C@@H]2CC[C@]2(C)C(C(=O)Cn3cncn3)=CC[C@@H]12 |  |  |  | Not Active | Not Active | Not Active | 2.8 mm | 97 mg | 120 mg |  | inactive | inactive | inactive |  |  |  |  |  |  | 
C[C@]12CC[C@H](OC(=O)C3CCC3)CC1=CC[C@@H]1[C@@H]2CC[C@]2(C)C(C(=O)Cn3cncn3)=CC[C@@H]12 |  |  |  | Not Active | Not Active | Not Active | 2.14 mm | 100 mg | 130 mg |  | inactive | inactive | inactive |  |  |  |  |  |  | 
CC(C)(C)NC(=O)[C@H]1CC[C@H]2[C@@H]3CC[C@H]4NC(=O)C=C[C@]4(C)[C@H]3CC[C@]12C [FINASTERIDE] |  |  |  |  |  |  |  |  |  |  | inactive | inactive | inactive |  |  |  |  | 69.6 mg | 3.57 mm | 161.4 mg
CC(=O)O[C@H]1CC[C@@]2(C)C(=CC[C@@H]3[C@@H]2CC[C@]2(C)C(C(=O)Cn4cncn4)=CC[C@@H]32)C1 | 56.2% | 59.4% | 74.8% | Not Active |  | Not Active | 2.9 mm | 87.65 mg | 216.075 mg |  |  |  |  | 100 µM |  |  |  |  |  | 
C[C@]12CC[C@H](OC(=O)C3CCCCC3)CC1=CC[C@@H]1[C@@H]2CC[C@]2(C)C(C(=O)Cn3cncn3)=CC[C@@H]12 |  |  |  | Not Active | Not Active | Not Active | 3 mm | 88 mg | 150 mg |  | inactive | inactive | inactive |  |  |  |  |  |  | 
